ChEMBL document CHEMBL3272259, “Nitroimidazoles with antibacterial activity against Neisseria gonorrhoeae” (1977)
In brackets after ≈: the same amount, converted by molar mass. Activity calls are given as the source filed them. The calls are words filed in the database; no cut-off is given here.

Columns and labels:
Pentatrichomonas hominis = experiment: Antibacterial activity against Pentatrichomonas hominis ATCC 30000 after 48 hrs by ten-fold serial dilution method; type: functional; conditions: ATCC 30000, 48 h
Procedure, shortened: (§1)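 Trichomonads were cultured in Diamond medium with 5% serum and incubated 48 h at 37 °C. Cultures were examined microscopically for motile cells, and the MIC (µg/mL) is the lowest concentration giving no motile organisms.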

Trichomonas vaginalis = experiment: Antibacterial activity against Trichomonas vaginalis ATCC 30001 after 48 hrs by ten-fold serial dilution method; type: functional; conditions: ATCC 30001, 48 h; procedure, shortened: as §1
Candida albicans = experiment: Antifungal activity against Candida albicans; type: functional, organism-based
Tritrichomonas foetus = experiment: Antibacterial activity against Tritrichomonas foetus 1002-96-27 after 48 hrs by ten-fold serial dilution method; type: functional; conditions: 1002-96-27, 48 h; procedure, shortened: as §1
Neisseria gonorrhoeae = experiment: Antibacterial activity against Neisseria gonorrhoeae ATCC 19424 after 48 hrs by ten-fold serial dilution method; type: functional; conditions: ATCC 19424, 48 h
Procedure, shortened: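 Tested on chocolate agar made from GC agar base with hemoglobin and Supplement C, incubated 48 h at 37 °C. Plates were checked visually, and the MIC (µg/mL) is the lowest concentration with no visible growth.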

Bacteroides fragilis = experiment: Antibacterial activity against Bacteroides fragilis ATCC 23745 after 24 hrs by ten-fold serial dilution method; type: functional; conditions: ATCC 23745, 24 h
Procedure, shortened: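 Grown in Fluid Thioglycollate Broth and incubated 24 h at 37 °C. Growth was read by eye, and the MIC (µg/mL) is the lowest concentration that prevented visible growth.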

Clostridium perfringens = experiment: Antibacterial activity against Clostridium perfringens ATCC 13124 after 24 hrs by ten-fold serial dilution method; type: functional; conditions: ATCC 13124, 24 h
Procedure, shortened: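 Grown in Fluid Thioglycollate Broth and incubated 24 h at 37 °C. Growth was checked by eye after incubation. MIC was taken as the lowest concentration, in μg/mL, that prevented visible growth.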

Row | SMILES | MIC (Pentatrichomonas hominis) [µg/mL] | MIC (Trichomonas vaginalis) [µg/mL] | Activity (Candida albicans) | MIC (Tritrichomonas foetus) [µg/mL] | MIC (Neisseria gonorrhoeae) [µg/mL] | MIC (Bacteroides fragilis) [µg/mL] | MIC (Clostridium perfringens) [µg/mL]
1 | Cn1c([N+](=O)[O-])cnc1S(=O)(=O)CCCCCCCOc1ccccc1[N+](=O)[O-] | > 100 | > 100 | inactive | > 100 | > 100 | > 100 | > 100
2 | CCOC(=O)c1ccc(OCCCCCCCCCCSc2ncc([N+](=O)[O-])n2C)c([N+](=O)[O-])c1 | 10 (≈ 19.7 µM) | 10 (≈ 19.7 µM) | inactive | 10 (≈ 19.7 µM) | > 100 | 10 (≈ 19.7 µM) | > 100
3 | Cn1c([N+](=O)[O-])cnc1[S+]([O-])CCCCC(=O)O (configuration not stated) | 100 (≈ 363 µM) | 100 (≈ 363 µM) | inactive | > 100 | 100 (≈ 363 µM) | 100 (≈ 363 µM) | > 100
4 | Cn1c([N+](=O)[O-])cnc1SCCCOc1ccc(C(=O)O)cc1 | 1 (≈ 2.96 µM) | 1 (≈ 2.96 µM) | inactive | 10 (≈ 29.6 µM) | 1 (≈ 2.96 µM) | 1 (≈ 2.96 µM) | 10 (≈ 29.6 µM)
5 | Cn1c([N+](=O)[O-])cnc1SCCCCCCCCCCCCCCCC(=O)O | 100 (≈ 242 µM) | 100 (≈ 242 µM) | inactive | 100 (≈ 242 µM) | > 100 | > 100 | > 100
6 | Cn1c([N+](=O)[O-])cnc1SCCOc1ccc(C(=O)[O-])cc1.[Na+] | 1 | 1 |  | 10 | 1 | 1 | 10
7 | Cn1c([N+](=O)[O-])cnc1SCCCCCCCCCC(=O)O | 1 (≈ 3.04 µM) | 10 (≈ 30.4 µM) | inactive | 1 (≈ 3.04 µM) | 0.1 (≈ 0.304 µM) | 10 (≈ 30.4 µM) | 10 (≈ 30.4 µM)
8 | Cn1c([N+](=O)[O-])cnc1SCCCCCC(=O)O | 1 (≈ 3.66 µM) | 1 (≈ 3.66 µM) | inactive | 1 (≈ 3.66 µM) | 0.1 (≈ 0.366 µM) | 100 (≈ 366 µM) | 10 (≈ 36.6 µM)
9 | Cn1c([N+](=O)[O-])cnc1[S+]([O-])CCCCCCCCCCC(=O)O (configuration not stated) | 100 (≈ 278 µM) | 10 (≈ 27.8 µM) | inactive | 100 (≈ 278 µM) | 100 (≈ 278 µM) | > 100 | > 100
10 | Cn1ccnc1SCCOc1ccc(C(=O)O)cc1 | > 100 | > 100 | inactive | > 100 | > 100 | > 100 | > 100
11 | Cn1c([N+](=O)[O-])cnc1SCCCCC(=O)O | 1 (≈ 3.86 µM) | 1 (≈ 3.86 µM) | inactive | 1 (≈ 3.86 µM) | 1 (≈ 3.86 µM) | 1 (≈ 3.86 µM) | 
12 | Cc1ncc([N+](=O)[O-])n1CCO [METRONIDAZOLE] | 1 (≈ 5.84 µM) | 10 (≈ 58.4 µM) | inactive | 1 (≈ 5.84 µM) | > 100 | 1 (≈ 5.84 µM) | 10 (≈ 58.4 µM)
13 | Cn1ccnc1SCCOc1ccc(C#N)cc1 | > 100 | > 100 |  | > 100 | > 100 | > 100 | > 100
14 | Cn1c([N+](=O)[O-])cnc1[S+]([O-])CCOc1ccc(C#N)cc1 (configuration not stated) | 100 (≈ 312 µM) | 10 (≈ 31.2 µM) | inactive | 100 (≈ 312 µM) | 100 (≈ 312 µM) | 100 (≈ 312 µM) | > 100
15 | COC(=O)CCCCCCCCCCS(=O)(=O)c1ncc([N+](=O)[O-])n1C | > 100 | > 100 | inactive | > 100 | > 100 | > 100 | > 100
16 | Cn1c([N+](=O)[O-])cnc1SCCCCCCC(=O)O | 1 (≈ 3.48 µM) | 1 (≈ 3.48 µM) | inactive | 10 (≈ 34.8 µM) | 0.1 (≈ 0.348 µM) | 1 (≈ 3.48 µM) | 1 (≈ 3.48 µM)
17 | Cn1c([N+](=O)[O-])cnc1SCCCCCCCCC(=O)O | 10 (≈ 31.7 µM) | 10 (≈ 31.7 µM) | inactive | 10 (≈ 31.7 µM) | 0.1 (≈ 0.317 µM) | 10 (≈ 31.7 µM) | 10 (≈ 31.7 µM)
18 | COC(=O)CCCCCCCCCC[S+]([O-])c1ncc([N+](=O)[O-])n1C (configuration not stated) | 100 (≈ 268 µM) | 100 (≈ 268 µM) | inactive | 100 (≈ 268 µM) | 100 (≈ 268 µM) | > 100 | > 100
19 | Cn1c([N+](=O)[O-])cnc1S(=O)(=O)CCC(=O)O | 100 (≈ 380 µM) | 100 (≈ 380 µM) | inactive | 100 (≈ 380 µM) | 100 (≈ 380 µM) | > 100 | > 100
20 | Br.Cn1ccnc1SCCOc1ccc([N+](=O)[O-])cc1 | > 100 | > 100 | inactive | > 100 | 100 | > 100 | > 100
